# How the values were obtained:
# [1] = tested on: FM3A; test: Antiproliferative activity against mouse FM3A cells after 2 days by coulter counter method; format: functional, cell-based; details: 48 h
# In short: (§1)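 Cells seeded at 300,000-500,000 cells/mL, mixed 1:1 with compound dilutions and incubated 2 days at 37 °C. Cell number counted by Coulter counter. Mean ± SE of at least three independent experiments.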
# [2] = tested on: L1210; test: Antiproliferative activity against mouse L1210 cells after 2 days by coulter counter method; format: functional, cell-based; details: L1210, 48 h
# In short: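 Cells seeded at 300,000-500,000 cells/mL, mixed 1:1 with compound dilutions and incubated 2 days at 37 °C. Cell number counted by Coulter counter. IC50 is the concentration giving 50% inhibition of proliferation, taken from dose-response curves. Mean ± SE of at least three independent experiments.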
# [3] = tested on: CCRF-CEM; test: Antiproliferative activity against human CEM cells after 2 days by coulter counter method; format: functional, cell-based; details: 48 h; in short: as §1
# [4] = tested on: HeLa; test: Antiproliferative activity against human HeLa cells after 2 days by coulter counter method; format: functional, cell-based; details: 48 h; in short: as §1
# [5] = tested on: MOLT-4; test: Antiproliferative activity against human MOLT4 cells after 2 days by coulter counter method; format: functional, cell-based; details: MOLT-4, 48 h; in short: as §1
# [6] = tested on: HeLa; test: Induction of apoptosis in human HeLa cells assessed as appearance of hypodiploid cells after 24 hrs using propidium iodide staining by flow cytometry; format: functional, cell-based
# In short: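 HeLa cells (5×10^5, exponential growth) exposed to a range of concentrations for 24 h, then ethanol-fixed (70%, ice-cold), RNaseA-treated and propidium iodide-stained for flow cytometry. Apoptotic fraction taken as the cells forming a sub-G1 peak.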
# [7] = tested on: HeLa; test: Cell cycle arrest in human HeLa cells assessed as accumulation at G2/M phase at 30 nM after 24 hrs uisng propidium iodide staining by flow cytometry; format: functional
# In short: (§2)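 Exponentially growing HeLa cells (5×10^5) treated 24 h. Floating and trypsinized cells pooled, fixed in ice-cold 70% ethanol, lysed with RNaseA buffer and stained with propidium iodide. DNA histograms acquired by flow cytometry. Percentages of G1, S and G2/M phases calculated on living cells, with the sub-G1 peak also scored.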
# [8] = tested on: HeLa; test: Cell cycle arrest in human HeLa cells assessed as accumulation at subG1 phase at 30 nM after 24 hrs uisng propidium iodide staining by flow cytometry; format: functional; in short: as §2
# [9] = tested on: HeLa; test: Cell cycle arrest in human HeLa cells assessed as accumulation at S phase at 30 nM after 24 hrs uisng propidium iodide staining by flow cytometry; format: functional; in short: as §2
# [10] = tested on: HeLa; test: Cell cycle arrest in human HeLa cells assessed as accumulation at G1 phase at 30 nM after 24 hrs uisng propidium iodide staining by flow cytometry; format: functional; in short: as §2
# [11] = Inhibition of bovine brain tubulin polymerization by turbidimetry; design: species or system Bos taurus
# In short: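 Purified bovine brain tubulin (10 μM) preincubated with varying compound concentrations in glutamate buffer at 30 °C, then chilled to 0 °C. GTP added, mixtures warmed to 30 °C in a recording spectrophotometer and assembly followed turbidimetrically.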
# [12] = species on record: Bos taurus; test: Displacement of [3H]colchicine from bovine brain tubulin at 1 uM
# In short: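 Reaction mixtures held 1 μM bovine brain tubulin, 5 μM [3H]colchicine and 1 μM test compound. Inhibition of radiolabelled colchicine binding to tubulin was measured.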
IC50 [11] [nM],inhibition [12] [%],SMILES,IC50 [1] [nM],IC50 [2] [nM],IC50 [3] [nM],IC50 [4] [nM],IC50 [5] [nM],Activity [6],Activity [7] [%],Activity [8] [%],Activity [9] [%],Activity [10] [%]
,,COc1ccc(C(=O)c2sc(Nc3ccc(F)cc3)nc2N)cc1,> 10000,> 10000,> 10000,> 10000,> 10000,,,,,
,,COc1ccc(Nc2nc(N)c(C(=O)c3ccc([N+](=O)[O-])cc3)s2)cc1,310,280,31,350,29,,,,,
,,COc1ccc(Nc2nc(N)c(C(=O)c3ccccc3)s2)cc1,730,850,300,230,230,,,,,
,,COc1ccc(Nc2nc(N)c(C(=O)c3ccc(Br)cc3)s2)cc1,100,110,39,79,16,,,,,
720,87,COc1cc(C(=O)c2sc(Nc3ccc(C)cc3)nc2N)cc(OC)c1OC,15,31,41,86,21,Dose-dependent effect,50.5,18.9,17.4,32.1
2800,63,COc1ccc(Nc2nc(N)c(C(=O)c3ccc(OC)c(OC)c3)s2)cc1,71,38,10,52,37,Dose-dependent effect,48.8,17.8,15.5,35.7
,,COc1ccc(Nc2nc(N)c(C(=O)c3cc(OC)c(OC)c(OC)c3)s2)cc1,2200,1500,1100,560,480,,,,,
1400,77,COc1ccc(Nc2nc(N)c(C(=O)c3ccccc3OC)s2)cc1,52,31,17,17,18,Dose-dependent effect,40.1,28.6,20.4,38.5
,,COc1ccc(C(=O)c2sc(Nc3ccccc3)nc2N)cc1OC,> 10000,> 10000,6900,6000,5500,,,,,
,,COc1cc(C(=O)c2sc(Nc3ccc(F)cc3)nc2N)cc(OC)c1OC,58,900,400,440,280,,,,,
,,Cc1ccc(Nc2nc(N)c(C(=O)c3ccccc3)s2)cc1,1500,2800,370,900,210,,,,,
,35,Nc1nc(Nc2ccccc2)sc1C(=O)c1ccccc1,8200,8100,3900,6100,7300,,,,,
1400,84,COc1ccc(Nc2nc(N)c(C(=O)c3cccc(OC)c3)s2)cc1,50,35,9.9,37,4,,39.2,9.6,20.8,40
,,COc1cccc(C(=O)c2sc(Nc3ccccc3)nc2N)c1,6200,7600,2300,1700,1300,,,,,
,,COc1ccc(C(=O)c2sc(Nc3ccccc3)nc2N)cc1,> 10000,> 10000,9100,> 10000,6900,,,,,
3600,43,COc1cccc(Nc2nc(N)c(C(=O)c3ccccc3)s2)c1,5000,8200,2900,3200,1500,,,,,
,,COc1ccc(/N=c2/[nH]c(N)c(C(=O)c3ccc(OC)cc3)s2)cc1,630,470,1200,330,320,,,,,
,,COc1cccc(Nc2nc(N)c(C(=O)c3cc(OC)c(OC)c(OC)c3)s2)c1,2000,2100,1300,1000,530,,,,,
,,COc1cc(C(=O)c2sc(Nc3ccc(Cl)cc3)nc2N)cc(OC)c1OC,420,420,190,180,110,,,,,
2500,75,COc1cc(C(=O)c2sc(Nc3ccccc3)nc2N)cc(OC)c1OC,23,18,9.4,14,6,Dose-dependent effect,42.3,22.2,25.6,32.1
4000,58,Cc1ccc(Nc2nc(-n3ccnc3C)cs2)cc1,1200,1800,1500,530,510,,,,,
,,Nc1nc(Nc2ccc(F)cc2)sc1C(=O)c1ccccc1,> 10000,> 10000,> 10000,> 10000,> 10000,,,,,
,,COc1ccc(C(=O)c2sc(Nc3ccc(Cl)cc3)nc2N)cc1,> 10000,> 10000,> 10000,> 10000,> 10000,,,,,
1100,89,COc1ccc(Nc2nc(N)c(C(=O)c3ccc(Cl)cc3)s2)cc1,59,84,19,83,13,Dose-dependent effect,64,23.3,18.9,17.1
,,COc1ccccc1C(=O)c1sc(Nc2ccccc2)nc1N,1100,1100,730,1200,1300,,,,,
,,Nc1nc(Nc2ccc(Cl)cc2)sc1C(=O)c1ccccc1,> 10000,> 10000,> 10000,> 10000,> 10000,,,,,

SMILES,IC50 [11] [nM],inhibition [12] [%],IC50 [1] [nM],IC50 [2] [nM],IC50 [3] [nM],IC50 [4] [nM],IC50 [5] [nM],Activity [6],Activity [7] [%],Activity [8] [%],Activity [9] [%],Activity [10] [%]
COc1ccc(/C=C\c2cc(OC)c(OC)c(OC)c2)cc1O [COMBRETASTATIN A4],1400,,,,,,,,,,,
